In ChEMBL document CHEMBL5608183, “Synthesis and evaluation of 3,4,5-trisubstituted triazoles as G protein-biased kappa opioid receptor agonists” (Eur J Med Chem, 2024):
Activity calls are given as the source filed them. The rule behind the calls is not given here.

Key:
[1] = target: T1, Kappa-type opioid receptor (Homo sapiens, UniProt P41145); experiment: Agonist activity at recombinant human kappa opioid receptor extracted from CHO cell membrane assessed as induction of [35S]GTPgammaS binding incubated for 1 hr by TopCount NXT Microplate Scintillation and Luminescence Counter analysis; assay type: functional, cell membranes
T1 sequence (P41145 whole entry): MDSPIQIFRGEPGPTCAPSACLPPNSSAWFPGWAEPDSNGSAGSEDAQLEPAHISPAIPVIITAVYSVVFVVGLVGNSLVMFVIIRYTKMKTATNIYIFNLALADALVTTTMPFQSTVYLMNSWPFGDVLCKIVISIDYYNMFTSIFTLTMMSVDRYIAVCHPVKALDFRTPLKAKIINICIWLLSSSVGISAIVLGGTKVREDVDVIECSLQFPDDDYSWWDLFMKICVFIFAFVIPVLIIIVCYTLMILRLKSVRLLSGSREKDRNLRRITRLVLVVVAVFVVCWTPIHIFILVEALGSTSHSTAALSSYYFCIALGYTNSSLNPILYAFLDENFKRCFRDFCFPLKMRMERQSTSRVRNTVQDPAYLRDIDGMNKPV

[2] = target: T1, Kappa-type opioid receptor; experiment: Agonist activity at human kappa opioid receptor tranfected in U2OS cells co-transfected with arrestin2-EFC assessed as induction of beta arrestin2 recruitment incubated for 90 mins by Synergy HT luminometer; assay type: functional, cell-based
Outline: (§1)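 PathHunter enzyme-fragment complementation in U2OS cells stably expressing hKOR and βarrestin2, grown in MEM with 10% FBS, geneticin and hygromycin B, run per manufacturer's protocol. Concentration–response curves were fit by three-parameter nonlinear regression, normalized to vehicle and to maximal stimulation by the reference agonist U69,593 on the same plate. 2–4 replicates per experiment; n ≥ 3 independent experiments; 95% CI.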

[3] = target: T1, Kappa-type opioid receptor; experiment: Agonist activity at recombinant human kappa opioid receptor extracted from CHO cell membrane assessed as induction of [35S]GTPgammaS binding by measuring maximum efficacy at 10 uM incubated for 1 hr by TopCount NXT Microplate Scintillation and Luminescence Counter analysis relative to U69,593; assay type: functional, cell membranes
[4] = target: T1, Kappa-type opioid receptor; experiment: Agonist activity at human kappa opioid receptor tranfected in U2OS cells co-transfected with arrestin2-EFC assessed as induction of beta arrestin2 recruitment by measuring maximum efficacy incubated for 90 mins by Synergy HT luminometer relative to […]; assay type: functional, cell-based
Outline: as §1, with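 “plate.” for “plate. 2–4 replicates per experiment; n ≥ 3 independent experiments; 95% CI.”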

[5] = Metabolic stability in human liver microsome assessed as half life at 1 uM by LC-MS/MS analysis; assay type: ADME, microsomes; settings: for half-life at 1 µM: liver microsomes; for t1/2: microsomes, 1 µM
Outline: (§2)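 Hepatic microsomes (1 mg/mL) were incubated with 1 μM compound at 37 °C with continuous shaking. Reactions were quenched with acetonitrile at 5-min intervals over 1 h and filtered. Half-life was determined by LC-MS/MS.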

[6] = Metabolic stability in mouse liver microsome assessed as half life at 1 uM by LC-MS/MS analysis; assay type: ADME; settings: liver microsomes; outline: as §2
[7] = target: Delta-type opioid receptor (Homo sapiens) (UniProt P41143); experiment: Binding affinity to delta opioid receptor (unknown origin) assessed as inhibition of [3H]-D-Ala2,D-Leu5-enkephalin binding at 10 uM by radioligand binding assay relative to control
Delta-type opioid receptor (Homo sapiens), sequence (P41143 whole entry): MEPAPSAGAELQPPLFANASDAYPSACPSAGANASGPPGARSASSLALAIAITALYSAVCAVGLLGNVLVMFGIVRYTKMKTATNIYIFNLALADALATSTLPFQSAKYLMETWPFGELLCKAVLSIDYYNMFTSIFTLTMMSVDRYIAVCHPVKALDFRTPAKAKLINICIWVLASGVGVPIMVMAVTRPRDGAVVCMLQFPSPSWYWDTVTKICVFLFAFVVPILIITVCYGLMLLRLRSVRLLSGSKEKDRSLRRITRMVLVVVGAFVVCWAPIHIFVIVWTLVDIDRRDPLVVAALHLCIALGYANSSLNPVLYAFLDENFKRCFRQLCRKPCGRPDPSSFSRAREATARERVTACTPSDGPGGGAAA

[8] = target: T1, Kappa-type opioid receptor; experiment: Binding affinity to kappa opioid receptor (unknown origin) assessed as inhibition of [3H]-[…] binding at 10 uM by radioligand binding assay relative to control; settings: filed as agonist
[9] = target: Mu-type opioid receptor (Homo sapiens) (UniProt P35372); experiment: Binding affinity to Mu opioid receptor (unknown origin) assessed as inhibition of [3H]-D-Ala2,N-MePhe4,Gly-ol-enkephalin binding at 10 uM by radioligand binding assay relative to control
Mu-type opioid receptor (Homo sapiens), sequence (P35372 whole entry): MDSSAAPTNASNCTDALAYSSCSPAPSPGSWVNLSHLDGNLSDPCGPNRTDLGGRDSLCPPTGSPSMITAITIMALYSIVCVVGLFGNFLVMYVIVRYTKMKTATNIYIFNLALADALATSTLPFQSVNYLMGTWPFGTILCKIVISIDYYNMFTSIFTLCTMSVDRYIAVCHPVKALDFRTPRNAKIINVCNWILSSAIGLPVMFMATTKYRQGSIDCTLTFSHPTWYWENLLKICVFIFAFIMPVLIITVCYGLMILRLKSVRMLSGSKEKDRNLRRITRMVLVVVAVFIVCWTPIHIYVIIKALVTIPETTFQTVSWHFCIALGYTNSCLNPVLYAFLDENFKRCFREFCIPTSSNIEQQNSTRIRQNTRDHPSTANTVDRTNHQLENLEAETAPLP

[10] = target: T1, Kappa-type opioid receptor; experiment: Displacement of [3H]-[…] from kappa opioid receptor (unknown origin) assessed as inhibition constant by radioligand binding assay

| Compound | Emax ([3]; filed as agonist) [%] | half-life at 1 µM [5] [min] | half-life at 1 µM [6] [min] | EC50 [1] [nM] | EC50 [2] [nM] | Emax ([4]; filed as agonist) [%] | other results |
| --- | --- | --- | --- | --- | --- | --- | --- |
| Cc1ccc(CCc2nnc(-c3cccc4ccccc34)n2Cc2cccs2)cc1C(F)(F)F |  |  |  | 429 |  |  |  |
| Cc1ccc(/C=C/c2nnc(-c3nccn3C)n2Cc2cccs2)cc1C(F)(F)F |  |  |  | 787 |  |  |  |
| Cc1ccc(CCc2nnc(-c3ccc4ccccc4c3)n2Cc2cccs2)cc1C(F)(F)F |  |  |  | 2960 |  |  |  |
| COc1ccc(CCc2nnc(-c3ccccn3)n2Cc2cccs2)cc1 |  |  |  | 122 |  |  |  |
| Clc1ccc(CCc2nnc(-c3ccccn3)n2Cc2cccs2)cc1Cl |  | 1.5 | 1.2 | 5 | 319 |  |  |
| Cc1ccc(CCc2nnc(-c3ncccc3C)n2Cc2cccs2)cc1C(F)(F)F |  |  |  | 13 | 1610 | 118 |  |
| Cc1ccc(CSc2nnc(-c3ccccn3)n2Cc2ccco2)cc1C(F)(F)F |  |  |  |  |  |  | t1/2 [5]: 1.1 min |
| Cc1ccc(CCc2nnc(-c3ccccn3)n2Cc2nccs2)cc1C(F)(F)F | 64 |  |  | 34 | 1290 | 95 |  |
| Clc1ccc(CCc2nnc(-c3ccccn3)n2Cc2cccs2)c(Cl)c1 | 91 | 2.1 | 2.6 | 32 | 5160 | 154 |  |
| FC(F)(F)c1ccccc1CCc1nnc(-c2ccccn2)n1Cc1cccs1 |  |  |  | 429 |  |  |  |
| Cc1ccc(CCc2nnc(-c3ccncn3)n2Cc2cccs2)cc1C(F)(F)F |  |  |  | 991 |  |  |  |
| Cc1ccc(CCc2nnc(-c3ccccn3)n2Cc2ccncc2)cc1C(F)(F)F |  |  |  |  |  |  | Activity [1]: inactive |
| Cc1ccc(CCc2nnc(-c3ccc4ccccc4n3)n2Cc2cccs2)cc1C(F)(F)F |  |  |  | 872 |  |  |  |
| Cc1ccc(CCc2nnc(-c3ccccc3)n2Cc2cccs2)cc1C(F)(F)F |  | 1.8 | 0.9 | 406 |  |  |  |
| Cc1ccc(CCc2nnc(-c3nccn3C)n2Cc2cccs2)cc1C(F)(F)F | 91 | 3.1 | 1.5 | 34 | 1020 | 132 |  |
| Cc1ccc(CCc2nnc(-c3ncccn3)n2Cc2cccs2)cc1C(F)(F)F |  |  |  | 57 | 2220 | 150 |  |
| Cc1ccc(CCc2nnc(-c3ccccn3)n2Cc2ccccc2)cc1C(F)(F)F |  | 0.9 | 1.3 | 83 | 6740 | 183 |  |
| Cc1ccc(CCc2nnc(-c3ccccn3)n2Cc2ccco2)cc1C(F)(F)F | 90 |  | 0.8 | 21 | 803 |  | t1/2 [5]: 0.9 min |
| Cc1ccc(/C=C/c2nnc(-c3ccccn3)n2Cc2nccs2)cc1C(F)(F)F | 83 |  |  | 1130 |  |  |  |
| Brc1ccccc1CCc1nnc(-c2ccccn2)n1Cc1cccs1 | 84 |  |  | 358 |  |  |  |
| Cc1ccc(CCc2nnc(-c3ccccn3)n2CC2CC2)cc1C(F)(F)F |  |  |  | 213 | 6220 |  |  |
| Cc1ccc(CCc2nnc(-c3ccccn3)n2Cc2cccs2)cc1C(F)(F)F |  | 1.4 | 1.5 | 11 | 594 | 102 | inhibition [7]: 30.7%; inhibition [8]: 99.7%; inhibition [9]: 30.9%; Ki [10]: 5.8 nM |
| Cc1ccc(/C=C/c2nnc(-c3nccn3C)n2Cc2nccs2)cc1C(F)(F)F | 309 |  |  |  | 2190 |  | Emax [4]: 36% |
| Brc1ccc(CCc2nnc(-c3ccccn3)n2Cc2cccs2)cc1 | 92 |  |  | 20 | 723 | 93 |  |
| c1ccc(-c2nnc(CCc3ccc4ccccc4c3)n2Cc2cccs2)nc1 |  |  |  | 12 | 896 |  |  |
| Brc1cccc(CCc2nnc(-c3ccccn3)n2Cc2cccs2)c1 | 89 |  |  | 51 | 5610 | 118 |  |
| c1ccc(-c2nnc(CCc3cccc4ccccc34)n2Cc2cccs2)nc1 |  |  |  | 184 |  |  |  |

The next lines start with results.

| Emax ([3]; filed as agonist) [%] | half-life at 1 µM [5] [min] | half-life at 1 µM [6] [min] | Compound | EC50 [1] [nM] | EC50 [2] [nM] | Emax ([4]; filed as agonist) [%] | other results |
| --- | --- | --- | --- | --- | --- | --- | --- |
| 84 |  |  | Cc1ccc(CCc2nnc(-c3ccccn3)n2Cc2ccccn2)cc1C(F)(F)F | 175 | 8120 | 127 |  |
| 85 |  |  | Cc1ccc(CCc2nnc(-c3cccnc3)n2Cc2cccs2)cc1C(F)(F)F | 1880 |  |  |  |
| 79 | 22 | 30.2 | Cc1ccc(/C=C/c2nnc(-c3ccccn3)n2Cc2cccs2)cc1C(F)(F)F | 496 |  |  |  |
| 76 | 5.5 | 1.6 | c1ccc(CCc2nnc(-c3ccccn3)n2Cc2cccs2)cc1 | 926 |  |  |  |
| 90 |  |  | Fc1ccc(CCc2nnc(-c3ccccn3)n2Cc2cccs2)cc1 | 284 | 2640 | 97 |  |
| 82 | 7.2 | 0.9 | FC(Cc1nnc(-c2ccccn2)n1Cc1cccs1)c1ccccc1 (stereo not given) |  |  |  |  |
|  | 69.7 | 1 | c1ccc(-c2nnc(-c3ccccn3)n2Cc2cccs2)cc1 |  |  |  |  |
|  | 1.6 | 1 | Cc1ccc(CCc2nnc(-c3ccccn3)n2-c2ccccc2)cc1C(F)(F)F |  |  |  | Activity [1]: inactive |
|  | 8.1 | 1.2 | O=C(Cc1ccccc1)c1nnc(-c2ccccn2)n1Cc1ccco1 |  |  |  | Emax [3]: 4% |
|  | 17.4 | 2.5 | OC(Cc1ccccc1)c1nnc(-c2ccccn2)n1Cc1ccco1 (stereo not given) |  |  |  | Emax [3]: 20% |
|  | 20.7 | 2.6 | OC(Cc1nnc(-c2ccccn2)n1Cc1cccs1)c1ccccc1 (stereo not given) |  |  |  | Emax [3]: 17% |
| 87 | 1.7 | 1.6 | Cc1ccc(CCc2nnc(-c3ccccn3)n2Cc2cccnc2)cc1C(F)(F)F | 55 | 421 | 119 |  |
| 89 |  | 32.2 | Cc1ccc(/C=C/c2nnc(-c3ccccn3)n2Cc2ccco2)cc1C(F)(F)F | 1170 |  |  | t1/2 [5]: 18 min |
| 86 | 3.3 | 3.3 | Clc1ccc(CCc2nnc(-c3ccccn3)n2Cc2cccs2)cc1 | 33 | 2870 | 137 |  |
|  | 9.1 | 1.9 | FC(Cc1ccccc1)c1nnc(-c2ccccn2)n1Cc1ccco1 (stereo not given) |  |  |  |  |
